This passage reports IC50 and bioavailability results from ChEMBL document CHEMBL1126032, “Nonpeptide renin inhibitors employing a novel 3-aza(or oxa)-2,4-dialkyl glutaric acid moiety as a P2/P3 amide bond replacement” (J Med Chem, 1992).

As usually defined, the pIC50 is the negative decadic logarithm of the IC50, by convention in mol/L. The term bioavailability denotes the share of a dose that reaches the circulation, judged against a reference dose that is usually intravenous.

For series [1], the target named is T1, Renin (Homo sapiens, UniProt P00797).
T1 sequence (P00797 whole entry): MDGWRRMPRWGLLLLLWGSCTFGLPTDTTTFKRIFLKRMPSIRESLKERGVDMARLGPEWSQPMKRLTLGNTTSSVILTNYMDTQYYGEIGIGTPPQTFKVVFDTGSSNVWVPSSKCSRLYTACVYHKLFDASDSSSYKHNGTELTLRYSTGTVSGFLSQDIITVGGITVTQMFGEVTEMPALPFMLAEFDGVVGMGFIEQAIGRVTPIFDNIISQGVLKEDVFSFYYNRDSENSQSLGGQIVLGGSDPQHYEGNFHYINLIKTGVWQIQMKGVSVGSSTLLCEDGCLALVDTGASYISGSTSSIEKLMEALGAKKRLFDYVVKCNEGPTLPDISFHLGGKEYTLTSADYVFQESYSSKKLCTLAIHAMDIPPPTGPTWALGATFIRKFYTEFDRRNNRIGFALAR
In words: In vitro potency against plasma renin at a pH of 7.4. The class given is cell-free. An outline of the steps:
(§1)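 Human renin, either purified enzyme or renin in plasma, was assayed at the stated pH. Inhibition was reported as IC50 in nM.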

Series [2] concerns the target T1, Renin. In words: In vitro potency against purified renin at a pH of 6.0. An outline of the steps:
as §1

Series [3] in a line: Bioavailability in monkey (dose 10 mg/kg i.d. or 0.3 mg/kg i.v.). Type of series: ADME, organism-based. To be noted: primates, in vivo, iv. An outline of the steps: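 Male cynomolgus monkeys (3–5 kg), salt-depleted, fasted overnight, pentobarbital-anesthetized (15 mg/kg bolus, then 0.10 mg kg⁻¹ min⁻¹ infusion). Compound given as HCl salt solution, either iv via a leg vein or id by catheter into the proximal duodenum after laparotomy; one dose per monkey. Serial plasma levels were measured by HPLC or bioassay, and AUC was fitted to a biexponential decay. Bioavailability = dose-corrected AUC(id)/AUC(iv) × 100.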

The target in series [4] is T1, Renin. In words: In vitro potency against plasma renin at a pH of 6.0. The class given is cell-free. An outline of the steps: as §1
Series [5] deals with T1, Renin. In words: In vitro potency against purified renin at a pH of 7.4. An outline of the steps: as §1

pIC50: −log10 of the molar value. A value given as a limit tells only on which side of the number the result lay.

Turning to `CCCCNC(=O)[C@@H](C[C@H](O)[C@H](CC1CCCCC1)NC(=O)[C@H](CCCC)N[C@@H](Cc1ccccc1)C(=O)N1CCC(OCOC)CC1)C(C)C`, the negative logarithm of the IC50 (pIC50) was 8.06 against Renin [1] and 9.05 at Renin [2]. The same compound gave a bioavailability in series [3] of 7.1%.

Regarding `CCCC[C@H](O[C@@H](Cc1ccccc1)C(=O)N1CCC(OCSC)CC1)C(=O)N[C@@H](CC1CCCCC1)[C@@H](O)[C@@H](O)CC(C)C`, on Renin [2], the negative logarithm of the IC50 (pIC50) was 6.89.

Turning to `CCC[C@H](O[C@@H](Cc1ccccc1)C(=O)N1CCC(OCOC)CC1)C(=O)N[C@@H](CC1CCCCC1)[C@@H](O)[C@@H](O)CC(C)C`, the pIC50 at Renin [4] is 8.48; against Renin [1], 7.51; against Renin [2], 8.85; at Renin [5], 8.26.

As to `CCCC[C@H](O[C@@H](Cc1ccccc1)C(=O)N1CCC(SCOC)CC1)C(=O)N[C@@H](CC1CCCCC1)[C@@H](O)[C@@H](O)CC(C)C`, the negative-log IC50 (pIC50) at Renin [1] was 6.92; at Renin [2], 8.74.

The compound `CC(C)C[C@@H](N[C@@H](Cc1ccccc1)C(=O)OC(C)(C)C)C(=O)N[C@@H](CC1CCCCC1)[C@@H](O)[C@@H](O)CC(C)C` gave a negative-log IC50 (pIC50) at Renin [2] of 5.57.

Turning to `CCCCNC(=O)[C@@H](C[C@H](O)[C@H](CC1CCCCC1)NC(=O)[C@H](CCCC)O[C@@H](Cc1ccccc1)C(=O)N1CCC(OCOC)CC1)C(C)C`, the results for the negative logarithm of the IC50 (pIC50) on Renin [1] and on Renin [2] were 8.09 and 8.92, respectively.

The compound `CCCCC1CCN(C(=O)[C@H](Cc2ccccc2)O[C@@H](CCCC)C(=O)N[C@@H](CC2CCCCC2)[C@@H](O)[C@@H](O)CC(C)C)CC1` gave a negative logarithm of the IC50 (pIC50) on Renin [2] of 5.96.

For `CCCC[C@H](O[C@@H](Cc1ccccc1)C(=O)N1CCC(O)CC1)C(=O)N[C@@H](CC1CCCCC1)[C@@H](O)[C@@H](O)CC(C)C`, on Renin [2], the negative logarithm of the IC50 (pIC50) was 6.89.

Take `CCCC[C@H](N[C@@H](Cc1ccccc1)C(=O)N1CCC(OCCOC)CC1)C(=O)N[C@@H](CC1CCCCC1)[C@@H](O)[C@@H](O)CC(C)C`: the pIC50 against Renin [1] was 5.74; against Renin [2], 7.51.

Take `CCCC[C@H](O[C@@H](Cc1ccccc1)C(=O)N1CCOCC1)C(=O)N[C@@H](CC1CCCCC1)[C@@H](O)[C@@H](O)CC(C)C`: the pIC50 against Renin [1] is 6.00; against Renin [2], 7.82.

As for `CCNC(=O)[C@H](Cc1ccccc1)O[C@@H](C)C(=O)N[C@@H](CC1CCCCC1)[C@@H](O)[C@@H](O)CC(C)C`, on Renin [2], the pIC50 is 6.89.

For the compound `CCCC[C@H](N[C@@H](Cc1ccccc1)C(=O)N1CCOCC1)C(=O)N[C@@H](CC1CCCCC1)[C@@H](O)[C@@H](O)CC(C)C`, the pIC50 against Renin [1] was 5.92; against Renin [2], 7.89.

For `CCCC[C@@H](N[C@@H](Cc1ccccc1)C(=O)N1CCOCC1)C(=O)N[C@@H](CC1CCCCC1)[C@@H](O)[C@@H](O)CC(C)C`, on Renin [2], the pIC50 is 6.12.

Consider `CC(C)C[C@H](O)[C@H](O)[C@H](CC1CCCCC1)NC(=O)[C@H](C)O[C@@H](Cc1ccccc1)C(=O)N1CCOCC1`, for which the negative logarithm of the IC50 (pIC50) against Renin [1] was 5.37; against Renin [2], 7.35.

On to `CCCC[C@H](O[C@@H](Cc1ccccc1)C(=O)N1CCCCC1)C(=O)N[C@@H](CC1CCCCC1)[C@@H](O)[C@@H](O)CC(C)C`, for which the pIC50 against Renin [2] was 7.62.

Regarding `CC(C)C[C@H](O)[C@H](O)[C@H](CC1CCCCC1)NC(=O)[C@H](C)O[C@@H](Cc1ccccc1)C(=O)N1CCCCC1`, the negative-log IC50 (pIC50) was 5.09 against Renin [1] and 7.60 against Renin [2].

As to `CCCC[C@H](N[C@@H](Cc1ccccc1)C(=O)N1CCC(OCOC)CC1)C(=O)N[C@@H](CC1CCCCC1)[C@@H](O)[C@@H](O)CC(C)C`, the pIC50 at Renin [4] is 8.41; on Renin [1], 7.77; against Renin [2], 8.96; on Renin [5], 8.55.

On to `CC(C)C[C@H](N[C@@H](Cc1ccccc1)C(=O)OC(C)(C)C)C(=O)N[C@@H](CC1CCCCC1)[C@@H](O)[C@@H](O)CC(C)C`, for which the pIC50 at Renin [2] was 6.47.

Take `CCCC[C@H](O[C@@H](Cc1ccccc1)C(=O)N1CCC(CCOC)CC1)C(=O)N[C@@H](CC1CCCCC1)[C@@H](O)[C@@H](O)CC(C)C`: the results for the pIC50 on Renin [1] and against Renin [2] were 5.89 and 7.74, respectively.

`CCCC[C@H](O[C@@H](Cc1ccccc1)C(=O)N1CCC(OCCC)CC1)C(=O)N[C@@H](CC1CCCCC1)[C@@H](O)[C@@H](O)CC(C)C` gave a pIC50 on Renin [2] of 6.54.

Consider `COCOC1CCN(C(=O)[C@H](Cc2ccccc2)O[C@@H](C)C(=O)N[C@@H](CC2CCCCC2)[C@@H](O)[C@@H](O)CC(C)C)CC1`, for which the pIC50 was 7.57 at Renin [4], 6.47 against Renin [1] and 8.15 against Renin [5].

In the case of `CCCC[C@H](O[C@@H](Cc1ccccc1)C(=O)N1CCC(OCOC)CC1)C(=O)N[C@@H](CC1CCCCC1)[C@@H](O)[C@@H](O)CC(C)C`, the pIC50 is 8.52 against Renin [4], 7.89 against Renin [1], 9.00 against Renin [2] and 8.49 against Renin [5].

With `CCCC[C@H](O[C@@H](Cc1ccccc1)C(=O)N1CCC(OC)CC1)C(=O)N[C@@H](CC1CCCCC1)[C@@H](O)[C@@H](O)CC(C)C`, the negative logarithm of the IC50 (pIC50) on Renin [2] was 7.36.

At Renin [2], `CCCC[C@H](O[C@@H](Cc1ccccc1)C(=O)N1CCC(OCS(C)(=O)=O)CC1)C(=O)N[C@@H](CC1CCCCC1)[C@@H](O)[C@@H](O)CC(C)C` had a negative logarithm of the IC50 (pIC50) of 6.11.

With `CCCC[C@H](O[C@@H](Cc1ccccc1)C(=O)N1CCC(OC[S+](C)[O-])CC1)C(=O)N[C@@H](CC1CCCCC1)[C@@H](O)[C@@H](O)CC(C)C` (some centres undefined), the pIC50 on Renin [2] is 6.11.

Regarding `CC(C)C[C@H](O)[C@H](O)[C@H](CC1CCCCC1)NC(=O)[C@H](C)O[C@@H](Cc1ccccc1)C(=O)N1CCCC1`, on Renin [1], the negative logarithm of the IC50 (pIC50) is 5.43.

As for `CC[C@H](O[C@@H](Cc1ccccc1)C(=O)N1CCC(OCOC)CC1)C(=O)N[C@@H](CC1CCCCC1)[C@@H](O)[C@@H](O)CC(C)C`, the negative-log IC50 (pIC50) against Renin [4] was 8.10; against Renin [1] it was 6.92; against Renin [2], 9.05; against Renin [5], 8.27.

`CCN(CC)C(=O)[C@H](Cc1ccccc1)O[C@@H](C)C(=O)N[C@@H](CC1CCCCC1)[C@@H](O)[C@@H](O)CC(C)C` showed a pIC50 against Renin [2] below 6.00.

The compound `C=CCOC1CCN(C(=O)[C@H](Cc2ccccc2)O[C@@H](CCCC)C(=O)N[C@@H](CC2CCCCC2)[C@@H](O)[C@@H](O)CC(C)C)CC1` showed a negative logarithm of the IC50 (pIC50) against Renin [2] of 6.80.

On to `CC(C)C[C@H](O)[C@H](O)[C@H](CC1CCCCC1)NC(=O)[C@H](C)O[C@@H](Cc1ccccc1)C(=O)N1CCC1`, for which the pIC50 against Renin [1] is 6.00.

As for `CC(C)C[C@H](O)[C@H](O)[C@H](CC1CCCCC1)NC(=O)C(C)N[C@H](Cc1ccccc1)C(=O)N1CCOCC1` (single isomer, unassigned), the negative-log IC50 (pIC50) against Renin [2] is 6.00.

On Renin [2], `CCOC(=O)C(CCc1ccccc1)N[C@@H](C)C(=O)N[C@@H](CC1CCCCC1)[C@@H](O)[C@@H](O)CC(C)C` (single isomer, unassigned; less polar) had a pIC50 of 6.89.

Compound `CC(C)C[C@H](O)[C@H](O)[C@H](CC1CCCCC1)NC(=O)C(C)N[C@H](Cc1ccccc1)C(=O)N1CCOCC1` (single isomer, unassigned; less polar) had a pIC50 on Renin [2] of 5.80.

`CC(C)C[C@H](O)[C@H](O)[C@H](CC1CCCCC1)NC(=O)C(C)N[C@@H](Cc1ccccc1)C(=O)N1CCOCC1` (single isomer, unassigned; less polar) had a negative logarithm of the IC50 (pIC50) at Renin [2] of 7.07.

As for `CCOC(=O)C(CCc1ccccc1)N[C@@H](C)C(=O)N[C@@H](CC1CCCCC1)[C@@H](O)[C@@H](O)CC(C)C` (single isomer, unassigned; more polar), at Renin [2], the pIC50 is 6.82.

In the case of `CCOC(=O)C(CCc1ccccc1)N[C@@H](CC(C)C)C(=O)N[C@@H](CC1CCCCC1)[C@@H](O)[C@@H](O)CC(C)C` (single isomer, unassigned; more polar), the pIC50 on Renin [2] was 6.80.

Take `CC(C)C[C@H](O)[C@H](O)[C@H](CC1CCCCC1)NC(=O)C(C)N[C@@H](Cc1ccccc1)C(=O)N1CCOCC1` (single isomer, unassigned; more polar): the pIC50 against Renin [2] is 6.00.

Take `CCOC(=O)C(CCc1ccccc1)N[C@@H](CC(C)C)C(=O)N[C@@H](CC1CCCCC1)[C@@H](O)[C@@H](O)CC(C)C` (stereo in doubt): the negative logarithm of the IC50 (pIC50) against Renin [2] was 6.62.

Turning to `CC(C)CC(N[C@@H](CCc1ccccc1)C(=O)OC(C)(C)C)C(=O)N[C@@H](CC1CCCCC1)[C@@H](O)[C@@H](O)CC(C)C` (stereo in doubt; form 1), the negative-log IC50 (pIC50) on Renin [2] was 5.40.

`CC(C)CC(N[C@@H](CCc1ccccc1)C(=O)OC(C)(C)C)C(=O)N[C@@H](CC1CCCCC1)[C@@H](O)[C@@H](O)CC(C)C` (stereo in doubt; form 2) gave a pIC50 on Renin [2] of 6.00.
